We go through one compound from paper PMC6263940 (Nature chemical biology, 2018).

Molecules are shown by their SMILES.

Assay [1] addresses T1, ABHD12 (Homo sapiens, UniProt Q8N2K0).
T1 sequence (Q8N2K0 1-398): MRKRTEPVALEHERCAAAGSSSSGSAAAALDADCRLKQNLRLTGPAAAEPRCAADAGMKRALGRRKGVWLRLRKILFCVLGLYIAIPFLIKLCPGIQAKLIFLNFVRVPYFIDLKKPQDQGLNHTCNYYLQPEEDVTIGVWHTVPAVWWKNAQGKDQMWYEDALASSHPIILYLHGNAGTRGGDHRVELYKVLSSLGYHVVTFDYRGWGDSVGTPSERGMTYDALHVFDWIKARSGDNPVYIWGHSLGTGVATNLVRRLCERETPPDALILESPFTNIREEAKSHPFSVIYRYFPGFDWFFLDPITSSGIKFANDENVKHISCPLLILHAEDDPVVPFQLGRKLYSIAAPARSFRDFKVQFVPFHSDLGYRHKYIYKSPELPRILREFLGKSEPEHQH
The assay can be described thus: ABPP-SILAC. Type of assay: cell-based. The note with it: 1 μM, 4 h, THP-1 cells. The procedure, abridged: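 Heavy- or light-labelled THP-1 cells (30 million) differentiated with PMA (150 ng/mL final) for 24 h, washed, then kept a further 24 h in fresh SILAC medium. Light cells treated with test compound and heavy cells with DMSO, 4 h at 37 °C. Sonicated whole-cell proteomes (2 mg/mL) labelled separately with FP-biotin 1 μM, 30 min, room temperature, then combined for quantitative MS.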

Assay [2] has as its target T1, ABHD12. The experiment in a line: Gel-based competitive ABPP. The note with it: 24 h treatment, JJH350 probe. Type of assay: cell-based. The gist of the method:
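PBMCs collected from the gradient interface, red cells lysed (5 min, room temperature) and plated in DPBS at 2.26 × 10⁵ cells/cm²; adherent monocytes attach within 1–2 h. After in situ treatment, proteome (1 mg/mL) labelled with JJH350 (2 μM final, 45 min, 37 °C), clicked and run on gel. ABHD12 band intensity is normalised to the control sample (100%).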

For another assay, the system named is serine hydrolases. The experiment in a line: ABPP of brain serine hydrolase activities from treated mice. The note with it: gel- and MS-based ABPP, more than 65 other serine hydrolases quantified. Type of assay: in vivo, mouse. The procedure, abridged: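 Mice dosed i.p. with test compound (30 mg/kg) or vehicle and killed after 4 h (isoflurane, then cervical dislocation). Brain membrane serine hydrolase activities quantified by MS-based ABPP. Each protein's value is the mean of median peptide ratios (treated vs vehicle) ± SEM, from n = 4 or 3 independent samples per compound.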

The next assay concerns C57BL/6 mice. The experiment in a line: Targeted LC-MS of brain lipid content of treated mice. Type of assay: in vivo, mouse. The gist of the method: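 Mice received test compound or vehicle i.p. (single doses, 24 h; or 30 mg/kg time course), orally (24 h), or 30 mg/kg daily p.o. for four weeks (8-month-old mice). Brains harvested after isoflurane and cervical dislocation; lipids measured by targeted LC-MS. ABHD12(+/+) and (−/−) brains serve as reference; chronic data given as mean ± SEM.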

At ABHD12 [1], `FC(F)(F)Oc1ccc(Oc2ccnc(N3CCC(NC(=S)Nc4cccnc4)CC3)c2Cl)c(Cl)c1` [DO264, N-3-pyridyl-N’-(1-[3-chloro-4-{2-chloro-4-(trifluoromethoxy)phenoxy}pyridine-2-yl]piperidin-4-yl)thiourea] had an ABHD12 activity blocked of more than 95%. Further, the “ABHD12 activity in primary human macrophages” value on ABHD12 [2] is “inhibits ABHD12 activity”. In addition, the “selectivity for ABHD12 in vivo” value in the assay with serine hydrolases is given as “excellent selectivity”. The “time post-dosing at which brain lyso-PS changes were maximal” value in the assay with C57BL/6 mice (30 mg/kg, i.p., detectable by 4 h) turned out to be 24 h. Besides, in the assay with C57BL/6 mice (30 mg/kg, p.o., 24 h), the “brain 20:4 lyso-PI” value is reported as “increase”. In the assay on C57BL/6 mice (8-month-old mice, 30 mg/kg daily, p.o., four weeks), the “brain lyso-PS and 20:4 PS after chronic treatment” value is reported as “Substantial elevations”. The “brain lyso-PS species and select 20:4 PS species” value in the assay on C57BL/6 mice (DO264 1-60 mg/kg, (S)-DO271 60 mg/kg, i.p., 24 h) was “dose-dependently increased”. Moreover, the “brain 2-AG” value with C57BL/6 mice (brain tissue of treated mice) was “did not show changes”. For the same compound, in the assay on C57BL/6 mice (i.p., 24 h), the “dose at which maximal lyso-PS and 20:4 PS elevations were observed” value came out at 30 mg/kg.
